From PubChem BioAssay
This is one part of a sample in which hits are shown more often than they occur.
ROMK mod = ROMK potassium channel modulators, primary screen, cell-based, thallium flux, MLSMR library; B-score at 10 µM; ATP-sensitive inward rectifier potassium channel 1 (Homo sapiens), P48048; Tet-inducible ROMK, thallium flux fluorescence; actives lie on both sides; hit rate 2% among 130,000; AID 1918, 2009;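 active = signal ratio slope over the read window, or its plate-corrected B-score, at least 3 SD from the plate mean, either direction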;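 also: B-score of the F/F0 ratio slope over 7 to 12 s after thallium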
Target sequence (P48048 whole entry, looked up): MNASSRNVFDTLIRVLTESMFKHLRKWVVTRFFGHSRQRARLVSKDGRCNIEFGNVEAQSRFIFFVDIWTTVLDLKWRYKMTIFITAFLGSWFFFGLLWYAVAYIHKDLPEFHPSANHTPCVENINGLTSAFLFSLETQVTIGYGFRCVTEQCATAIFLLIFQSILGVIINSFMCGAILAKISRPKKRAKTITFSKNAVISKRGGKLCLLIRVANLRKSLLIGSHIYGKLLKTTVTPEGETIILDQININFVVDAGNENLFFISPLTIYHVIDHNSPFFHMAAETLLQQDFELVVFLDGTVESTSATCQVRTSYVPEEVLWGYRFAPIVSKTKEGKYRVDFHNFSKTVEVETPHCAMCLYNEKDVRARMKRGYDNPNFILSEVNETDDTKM
Pf gametocyte = late stage P. falciparum gametocyte viability inhibitors, primary screen, ATP luminescence, HTS; P. falciparum stage V gametocytes, 24 h; inhibition, % at 10.9 µM; hit rate 0.065% among 150,000; AID 743093, 2013;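 active = inhibition above the mean plus 3 SD of compounds within the control limits, set per campaign, cut at about 38% in these data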
Calb biofilm kill = clotrimazole potentiators killing C. albicans biofilm, primary screen, 4-compound mixtures; C. albicans biofilm persisters + clotrimazole, fluorescence viability; primary screen in compound mixtures of four per well; inhibition, % at 7.6 µM; hit rate 0.02% among 120,000; AID 1242, 2008;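 active = inhibition above 30.3% in the primary screen of four-compound pools, then above 30% when the compound was retested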;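 also: compounds exposed to preformed 24 h biofilms for 48 h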
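Test system: C. albicans CAF4-2 wild-type biofilms; buffer or medium: RPMI/MOPS medium, pH 7.0; schedule: 24 h biofilm formation, then 48 h compound exposure, 37 °C; detection: Alamar Blue fluorescence; measure: percent inhibition of biofilm viability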
Of the large screens only hits and unclear results are named; the others gave an inactive call.

COC(=O)C1=C(C)N(CCCC(=O)O)C(=O)NC1c1ccc(C#N)cc1 (stereo not drawn)	none (no result: ROMK mod, Calb biofilm kill)
CC1CCN(C(=O)c2ncn(Cc3ccccc3)c2C(=O)N2CCC(C)CC2)CC1	none (no result: ROMK mod, Calb biofilm kill)
Cc1nc(Nc2ccc(C(=O)O)cc2)sc1-c1ccccc1	ROMK mod 3.7
CCn1c(-c2ccc(F)cc2)n[nH]c1=S	none (no result: ROMK mod, Calb biofilm kill)
COc1ccc(Nc2nc(N3CCCCC3)c3ccccc3n2)cc1	none (no result: ROMK mod, Calb biofilm kill)
CCCN(CCC)CCNC(=S)Nc1ccc2nc3n(c(=O)c2c1)CCCCC3	none
Cc1ccc(C(=O)NNC(=S)NC(=O)c2ccccc2)cc1	none (no result: ROMK mod, Calb biofilm kill)
Cc1ccc(C(=O)C(C)OC(=O)c2n[nH]c(=O)c3ccccc23)cc1 (stereo not drawn)	none (no result: Calb biofilm kill)
CCCn1c(SCC(=O)NCc2ccccc2Cl)n[nH]c1=O	none
CCOc1ccc(-c2[nH]ncc2-c2csc(C)n2)c(O)c1	none (no result: ROMK mod)
Cc1ccc(NC(=O)c2cc(C(=O)Nc3ccc(C)cc3)n(C)n2)cc1	none (no result: ROMK mod, Calb biofilm kill)
COC(=O)c1c(NC(C)=O)sc2c1CCCCC2	none
C=CCN(CC=C)C(=S)NC(=O)c1ccc(OC)cc1	none
Cn1ncc2c(N3CCC(Cc4ccccc4)CC3)ncnc21	none (no result: Pf gametocyte)
Cc1ccc(C(=O)NNC(=O)c2ccco2)cc1	none
CCOc1ccc(N(C(=O)Cn2nnc3ccccc32)C(C(=O)NC(C)(C)CC)c2cccn2C)cc1 (stereo not drawn)	none (no result: ROMK mod, Pf gametocyte)
COc1ccc(C(=O)Nc2cc(C(C)=O)c(C)oc2=O)cc1	none
O=Cc1ccc2noc(-c3ccc(F)cc3)c2c1	ROMK mod -3.1 (no result: Pf gametocyte, Calb biofilm kill)
O=C(COC(=O)CCC(=O)c1ccc(F)cc1)NCc1ccco1	none
c1ccc(-c2nnc3sc(-c4ccncc4)nn23)cc1	Pf gametocyte 52.0 (no result: Calb biofilm kill)
COc1ccc(OC)c(Cc2nnc(CCC(=O)NCc3ccc(C)s3)o2)c1	none (no result: ROMK mod)
CCN(CC)CCn1c(=N)n(CC(O)COc2ccccc2)c2ccccc21 (stereo not drawn)	none (no result: ROMK mod)
COc1ccc(C(=O)NN(C)c2nc(-c3ccccc3)nnc2C(F)(F)F)cc1	none (no result: Calb biofilm kill)
CC(C)(C)C(=O)/C=c1\s/c(=C\c2ccc(-c3ccc([N+](=O)[O-])cc3)o2)c(=O)n1CC(=O)NC(N)=O	none
CN(C1CCS(=O)(=O)C1)S(=O)(=O)c1ccccc1 (stereo not drawn)	Pf gametocyte 38
Cc1ccc(C)c(SCC(=O)Nc2cccc(S(=O)(=O)NC3=NCCCCC3)c2)c1	none
CCCn1cc(NC(=O)c2cc(-c3ccccc3)on2)cn1	ROMK mod 5.6 (no result: Calb biofilm kill)
CCOC(=O)C1CCCN(CC(=O)NC2=Nc3ccccc3N=C(C)C2c2ccccc2)C1 (stereo not drawn)	ROMK mod -2.1 (no result: Pf gametocyte, Calb biofilm kill)
COc1cccc(C(=O)c2sc(NC(C)C)nc2N)c1	none (no result: Calb biofilm kill)
COc1ccc(-c2[nH]ncc2CN2CCCC2c2nonc2C)c(F)c1 (stereo not drawn)	Pf gametocyte 38.6
O=C(NCC1COc2ccccc2O1)C1CCCN(S(=O)(=O)c2cccc3nsnc23)C1 (stereo not drawn)	ROMK mod -2.46 (no result: Calb biofilm kill)
CCc1ccc2oc(-c3ccc(OC)cc3)cc(=Nc3cccc(C(=O)O)c3)c2c1	ROMK mod 2.3
CNc1oc(Cc2cccc3ccccc23)nc1C#N	none (no result: Calb biofilm kill)
CCC(Oc1ccccc1)C(=O)NCc1ccc(S(N)(=O)=O)cc1 (stereo not drawn)	Pf gametocyte 61
CCCCC(=O)NC(=S)NNC(=O)c1ccc(Cl)cc1Cl	none (no result: Pf gametocyte)
O=C(NCc1ccc(OC(F)(F)F)cc1)c1cccc2c1C(=O)c1ccc(N3CCCC3)cc1S2(=O)=O	Pf gametocyte 38.9 (no result: ROMK mod, Calb biofilm kill)
Cc1cnc(NC(=O)C2(c3ccccc3)CC2)s1	none (no result: Pf gametocyte)
Cn1/c(=N/NC(=O)c2ccccc2F)sc2ccccc21	none
O=C(NC1CCCC1)c1sc(=S)n2c1[nH]c(=O)c1ccccc12	none (no result: Calb biofilm kill)
Cc1ccc(C(C(=O)NC2CCCCC2)N(Cc2ccco2)C(=O)Cn2cnc3ccccc32)cc1 (stereo not drawn)	ROMK mod -3.3
Cc1cccc(C(=O)N2c3ccccc3C(=O)OC2c2ccc3c(c2)OCO3)c1 (stereo not drawn)	none (no result: Calb biofilm kill)
CCOC(=O)N1CCC(=NNC(=O)c2ccc(O)cc2)CC1	none (no result: ROMK mod, Pf gametocyte)
CC[n+]1ccccc1/C=C/c1ccc(N(C)C)cc1	none (no result: ROMK mod)
Cc1ccc(NC(=O)C(=O)NNC(=O)c2cccs2)cc1	ROMK mod 2.9
Cc1ccc(C2=NNC3(CCOC(C)(C)C3)S2)cc1 (stereo not drawn)	ROMK mod 2.5
